Experimental data as given in article PMC8081378 (Mutagenesis, 2019).

Key:
Assay type in all cases: cell-based, human
Phenion®FT skin tissues [1] = assay: 3D skin comet assay; conditions: for % tail DNA vs SC + APC: three treatments over 48 h in the presence of APC
EpiDerm™ skin tissues [2] = assay: skin comet assay in EpiDerm skin tissues; conditions: single 3 h treatment, doses ≥2 µg/cm^2, keratinocytes, data not shown
EpiDerm™ skin tissues [3] = assay: cytotoxicity in the RSMN assay
Outline: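 Skin tissues received test compound topically in 10 µl (16 µl/cm²) acetone, two or three times at 24 h intervals, in triplicate alongside solvent controls. Tissues were washed in DPBS, then DPBS-EDTA, and trypsinised (0.25% trypsin–0.02% EDTA, 15 min, 37°C) into single-cell suspensions. Viable cell count came from AO/DAPI staining with an automated counter, and % BN from AO staining over 500 cells/tissue. Both were expressed relative to solvent control; excessive cytotoxicity was a 55 ± 5 % reduction.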

EpiDerm™ skin tissues [4] = assay: reconstructed skin micronucleus
Phenion®FT skin tissues [5] = assay: cytotoxicity in the skin comet assay
Outline: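 Full-thickness tissues were cultured at the air–liquid interface (37°C, 5% CO₂). They were treated in triplicate with test compound ± APC in acetone (16 µl/cm²), either three times (48, 24 and 3 h) or once for 3 h. Afterwards, culture medium was kept at 4°C for adenylate kinase release. About 25% of each tissue was snap-frozen, homogenised in cold DPBS, heated (105°C, 5 min) and centrifuged; ATP was measured in the supernatant with a kit. Both measures were expressed relative to solvent control (100%).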

Phenion®FT skin tissues [6] = assay: DNA adduct formation by TLC 32P-postlabelling assay

## CC(=O)N(O)c1ccc2c(c1)Cc1ccccc1-2 [N-OH-2-AAF, N-hydroxy-2-acetylaminofluorene]
Phenion®FT skin tissues [1]; single 3 h treatment, 4 µg/cm^2, keratinocytes and fibroblasts
  % tail DNA: significantly increased the % tail DNA
Phenion®FT skin tissues [1]; single 3 h treatment, 1 and 4 µg/cm^2, both cell types
  DNA damage (% tail DNA) in the presence of APC vs compound alone: further amplified
EpiDerm™ skin tissues [2]
  DNA damage in the skin comet assay: highly significant dose-dependent increase in DNA damage
EpiDerm™ skin tissues [3]; two or three treatments over 48 h or 72 h
  dose that exceeded the cytotoxicity threshold by % BN: 0.8 µg/cm^2
EpiDerm™ skin tissues [4]; three treatments over 72 h, doses up to 0.8 µg/cm^2
  DNA damage in the RSMN assay (% MN-BN): did not cause a significant increase in DNA damage
EpiDerm™ skin tissues [4]; two treatments over 48 h, doses up to 0.8 µg/cm^2
  DNA damage in the RSMN assay (% MN-BN): did not cause a significant increase in DNA damage

## CC(=O)Nc1ccc2c(c1)Cc1ccccc1-2 [2-AAF, 2-acetylaminofluorene]
Phenion®FT skin tissues [1]; fibroblasts, both experiments, all doses tested
  % tail DNA vs SC + APC: significant increase in the % tail DNA
Phenion®FT skin tissues [1]; keratinocytes, at 75 µg/cm^2
  % tail DNA vs SC + APC: only statistically significant in one experiment
EpiDerm™ skin tissues [4]; topical, three doses over 72 h, up to 96 µg/cm^2
  DNA damage in the RSMN assay (% MN-BN): did not significantly increase DNA damage
EpiDerm™ skin tissues [4]; topical, two times over a 48-h period, doses up to 140 µg/cm^2, vs SC
  MN formation (% MN-BN): did not result in a significant increase in MN formation
Phenion®FT skin tissues [5]; three treatments over 48 h with APC
  dose that exceeded the % ATP cytotoxicity threshold: 75 µg/cm^2
Phenion®FT skin tissues [6]; multiple exposures over 48 h
  increase of adduct levels after multiple exposures over 48 h vs 3 h treatment: > 10 fold
Phenion®FT skin tissues [6]; single 3 h treatment, 50 and 150 µg/cm^2
  2-AAF-derived DNA adducts: minimal, but detectable
Phenion®FT skin tissues [6]; three treatments over 48 h
  DNA adduct level (RAL), up to: ~ 10 adducts per 10^8 nucleotides
Phenion®FT skin tissues [6]; three-treatment protocol, 150 µg/cm^2, with APC
  DNA adduct levels in the presence of APC: additional, but non-significant increase

## C[C@@]1(CO)[C@H](O)CC[C@@]2(C)[C@H]1CC[C@H]1C[C@@H]3C[C@@]12CC[C@]3(O)CO [APC, aphidicolin]
Phenion®FT skin tissues [1]; APC alone, 5 µg/ml in medium 4 h before end of incubation
  DNA damage (% tail DNA) vs SC group alone: small non-significant increase in DNA damage

## ONc1ccc2c(c1)Cc1ccccc1-2 [N-OH-2-AF, N-hydroxy-2-aminofluorene]
Phenion®FT skin tissues [1]; single 3 h treatment
  potency in the skin comet assay compared with N-OH-2-AAF: more potent
Phenion®FT skin tissues [1]; single 3 h treatment, 1 µg/cm^2, keratinocytes and fibroblasts
  near maximal level of DNA damage: 60–80 % tail DNA
Phenion®FT skin tissues [1]; single 3 h treatment, all three doses, both cell types
  DNA damage (% tail DNA) in the presence of APC: further amplified and reached near maximal levels
Phenion®FT skin tissues [1]; single 3 h treatment, doses of 0.25–4 µg/cm^2, keratinocytes and fibroblasts
  DNA damage (% tail DNA): robust, dose-responsive increase in DNA damage
EpiDerm™ skin tissues [3]; three treatments over 72 h, highest dose 1.3 µg/cm^2
  cytotoxicity by % VCC: approached the cytotoxicity threshold for % VCC at the highest dose
EpiDerm™ skin tissues [4]; three treatments over 72 h, at the two highest doses 0.85 and 1.3 µg/cm^2, P < 0.01
  micronuclei in the RSMN assay (% MN-BN): significant change in micronuclei
EpiDerm™ skin tissues [4]; two treatments over 48 h, up to 1.3 µg/cm^2
  MN formation (% MN-BN): did not significantly increase MN formation
Phenion®FT skin tissues [5]; single 3 h treatment in the presence of APC
  cytotoxicity (% AK, % ATP): absence of excessive cytotoxicity
Phenion®FT skin tissues [6]; single 3 h treatment, 1 µg/cm^2
  level of DNA adducts compared with N-OH-2-AAF at the same dose: not significantly different
